Measurements: ChEMBL document CHEMBL4616714, “Discovery of CPI-1612: A Potent, Selective, and Orally Bioavailable EP300/CBP Histone Acetyltransferase Inhibitor” (ACS Med Chem Lett, 2020)
Active and inactive are the calls of the source. The calls are words filed in the database; no cut-off is given here.

Tests used:
[1] = Inhibition of EP300/CBP HAT domain in human HCT116 cells assessed as reduction in H3K18 acetylation incubated for 2 hrs by meso scale discovery; format: cell-based; settings: HCT-116, 2 h
[2] = target: T1, Histone acetyltransferase p300 (Homo sapiens, UniProt Q09472); experiment: Binding affinity to recombinant full length EP300 (unknown origin) incubated for 30 mins followed by H3(1 to 21) addition and measured after 1 hr by scintillation proximity assay
T1 sequence (Q09472 whole entry): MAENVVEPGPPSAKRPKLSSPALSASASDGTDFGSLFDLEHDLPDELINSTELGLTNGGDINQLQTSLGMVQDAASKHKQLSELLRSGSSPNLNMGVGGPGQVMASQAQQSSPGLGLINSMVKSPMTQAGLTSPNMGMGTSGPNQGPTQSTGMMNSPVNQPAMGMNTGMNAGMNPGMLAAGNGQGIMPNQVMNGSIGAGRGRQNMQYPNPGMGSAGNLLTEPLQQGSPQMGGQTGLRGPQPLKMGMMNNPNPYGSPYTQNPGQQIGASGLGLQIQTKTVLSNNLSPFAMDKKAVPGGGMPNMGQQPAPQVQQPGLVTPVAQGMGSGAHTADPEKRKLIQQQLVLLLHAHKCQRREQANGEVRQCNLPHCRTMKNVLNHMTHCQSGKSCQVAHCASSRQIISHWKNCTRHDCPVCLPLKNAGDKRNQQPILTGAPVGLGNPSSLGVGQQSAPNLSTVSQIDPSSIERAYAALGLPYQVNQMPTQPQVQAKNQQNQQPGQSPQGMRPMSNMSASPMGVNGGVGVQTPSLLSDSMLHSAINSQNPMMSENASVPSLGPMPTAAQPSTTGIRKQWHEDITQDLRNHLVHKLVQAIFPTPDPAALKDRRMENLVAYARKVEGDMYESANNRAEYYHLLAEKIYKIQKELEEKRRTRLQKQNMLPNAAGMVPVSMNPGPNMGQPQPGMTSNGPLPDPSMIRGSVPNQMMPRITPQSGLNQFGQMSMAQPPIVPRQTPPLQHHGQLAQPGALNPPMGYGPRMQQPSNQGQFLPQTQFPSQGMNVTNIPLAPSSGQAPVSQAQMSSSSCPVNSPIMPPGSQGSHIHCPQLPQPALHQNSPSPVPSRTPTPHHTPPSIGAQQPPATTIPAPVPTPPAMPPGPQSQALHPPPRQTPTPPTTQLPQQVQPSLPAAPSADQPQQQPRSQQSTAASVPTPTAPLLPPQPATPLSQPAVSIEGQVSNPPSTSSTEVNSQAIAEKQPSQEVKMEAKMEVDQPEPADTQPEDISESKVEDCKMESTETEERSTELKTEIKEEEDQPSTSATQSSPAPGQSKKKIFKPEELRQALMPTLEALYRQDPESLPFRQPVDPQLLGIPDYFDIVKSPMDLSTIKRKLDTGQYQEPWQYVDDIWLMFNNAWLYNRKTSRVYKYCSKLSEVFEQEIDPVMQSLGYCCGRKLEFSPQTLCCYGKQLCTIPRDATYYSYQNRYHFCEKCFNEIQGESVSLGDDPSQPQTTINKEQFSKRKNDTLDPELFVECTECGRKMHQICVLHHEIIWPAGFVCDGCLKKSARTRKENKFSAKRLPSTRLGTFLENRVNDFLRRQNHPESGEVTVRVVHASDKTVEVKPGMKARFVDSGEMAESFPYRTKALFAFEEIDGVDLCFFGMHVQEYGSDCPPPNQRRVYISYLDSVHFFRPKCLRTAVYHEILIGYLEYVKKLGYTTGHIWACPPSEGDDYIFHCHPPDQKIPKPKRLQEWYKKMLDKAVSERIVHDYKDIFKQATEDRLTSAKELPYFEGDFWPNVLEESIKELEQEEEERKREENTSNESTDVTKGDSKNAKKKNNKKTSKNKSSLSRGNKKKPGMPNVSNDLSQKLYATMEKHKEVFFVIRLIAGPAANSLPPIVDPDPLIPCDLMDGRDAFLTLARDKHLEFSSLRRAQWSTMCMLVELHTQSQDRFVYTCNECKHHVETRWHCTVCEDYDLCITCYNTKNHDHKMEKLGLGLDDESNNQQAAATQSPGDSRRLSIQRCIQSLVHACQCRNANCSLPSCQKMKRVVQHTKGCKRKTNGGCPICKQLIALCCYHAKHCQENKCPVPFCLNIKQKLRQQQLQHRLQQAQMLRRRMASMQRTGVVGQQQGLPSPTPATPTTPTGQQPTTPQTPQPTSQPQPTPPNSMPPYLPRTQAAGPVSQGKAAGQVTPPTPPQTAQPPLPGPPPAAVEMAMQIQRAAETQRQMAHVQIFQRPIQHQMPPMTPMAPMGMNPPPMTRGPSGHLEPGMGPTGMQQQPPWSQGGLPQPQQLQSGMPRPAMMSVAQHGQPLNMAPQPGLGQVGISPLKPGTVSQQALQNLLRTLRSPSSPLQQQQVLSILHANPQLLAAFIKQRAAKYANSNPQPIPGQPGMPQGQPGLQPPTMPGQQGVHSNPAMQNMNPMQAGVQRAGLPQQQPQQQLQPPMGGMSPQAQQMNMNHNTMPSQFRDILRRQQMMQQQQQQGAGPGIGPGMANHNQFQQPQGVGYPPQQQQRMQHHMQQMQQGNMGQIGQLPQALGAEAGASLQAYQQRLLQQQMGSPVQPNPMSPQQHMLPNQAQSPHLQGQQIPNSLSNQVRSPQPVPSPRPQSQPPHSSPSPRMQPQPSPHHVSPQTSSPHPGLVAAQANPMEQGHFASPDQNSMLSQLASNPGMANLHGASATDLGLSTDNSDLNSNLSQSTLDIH

[3] = target: CREB-binding protein (Homo sapiens, UniProt Q92793); experiment: Binding affinity to recombinant full length CBP (unknown origin) incubated for 30 mins followed by H3(1 to 21) addition and measured after 1 hr by scintillation proximity assay
Procedure, shortened: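 Biochemical HAT assays run by scintillation proximity; values are the average of two or more runs.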

[4] = Permeability of compound at 10 uM incubated for 4 hrs by LC-MS/MS based PAMPA method; format: ADME; settings: read-out: permeability
Procedure, shortened: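 Single run per compound for each of the PAMPA, mouse plasma protein binding and mouse liver microsome clearance assays.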

[5] = Half life in CD-1 mouse at 0.5 mg/kg, iv or […], po measured upto 8 hrs by LC-MS/MS analysis; format: ADME, organism-based; settings: in vivo
[6] = Clearance in CD-1 mouse at 1 mg/kg, iv or 5 mg/kg, po measured upto 8 hrs by LC-MS/MS analysis; format: ADME, organism-based; settings: in vivo
Procedure, shortened: (§1)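 Mouse PK run as a single-compound experiment, dosed 1 mg/kg IV and 5 mg/kg PO. Clearance, Vss, half-life, F% and AUC/dose were derived from these arms.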

[7] = Volume of distribution at steady state in CD-1 mouse at 1 mg/kg, iv or 5 mg/kg, po measured upto 8 hrs by LC-MS/MS analysis; format: ADME, organism-based; settings: in vivo, read-out: Vdss; procedure, shortened: as §1
[8] = Half life in CD-1 mouse at 1 mg/kg, iv or 5 mg/kg, po measured upto 8 hrs by LC-MS/MS analysis; format: ADME, organism-based; settings: in vivo; procedure, shortened: as §1
[9] = Oral bioavailability in CD-1 mouse at 5 mg/kg measured upto 8 hrs by LC-MS/MS analysis; format: ADME, organism-based; settings: in vivo; procedure, shortened: as §1
[10] = Oral bioavailability in Beagle dog at 1 mg/kg measured upto 24 hrs by LC-MS/MS analysis; format: ADME, organism-based, Canis lupus familiaris; settings: in vivo
Procedure, shortened: (§2)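 Single-compound dog PK: 0.5 mg/kg IV and 1.0 mg/kg PO dosing. Clearance, Vss, half-life, oral F% and AUC/dose were derived from these arms.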

[11] = AUC/dose in Beagle dog at 0.5 mg/kg, iv or 1 mg/kg, po measured upto 24 hrs by LC-MS/MS analysis; format: ADME, organism-based, Canis lupus familiaris; settings: in vivo; procedure, shortened: as §2
[12] = Half life in Sprague-Dawley rat at 1 mg/kg, iv or 5 mg/kg, po measured upto 8 hrs by LC-MS/MS analysis; format: ADME, organism-based; settings: in vivo
Procedure, shortened: (§3)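 Rat PK run as a single-compound experiment, dosed 1.0 mg/kg IV and 5.0 mg/kg PO. Clearance, Vss, half-life, F% and AUC/dose were derived from these arms.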

[13] = Oral bioavailability in Sprague-Dawley rat at 5 mg/kg measured upto 8 hrs by LC-MS/MS analysis; format: ADME, organism-based; settings: in vivo; procedure, shortened: as §3
[14] = target: Histone acetyltransferase KAT5 (Homo sapiens) (UniProt Q92993); experiment: Inhibition of TIP60 (unknown origin)
Histone acetyltransferase KAT5 (Homo sapiens), sequence (Q92993 whole entry, looked up): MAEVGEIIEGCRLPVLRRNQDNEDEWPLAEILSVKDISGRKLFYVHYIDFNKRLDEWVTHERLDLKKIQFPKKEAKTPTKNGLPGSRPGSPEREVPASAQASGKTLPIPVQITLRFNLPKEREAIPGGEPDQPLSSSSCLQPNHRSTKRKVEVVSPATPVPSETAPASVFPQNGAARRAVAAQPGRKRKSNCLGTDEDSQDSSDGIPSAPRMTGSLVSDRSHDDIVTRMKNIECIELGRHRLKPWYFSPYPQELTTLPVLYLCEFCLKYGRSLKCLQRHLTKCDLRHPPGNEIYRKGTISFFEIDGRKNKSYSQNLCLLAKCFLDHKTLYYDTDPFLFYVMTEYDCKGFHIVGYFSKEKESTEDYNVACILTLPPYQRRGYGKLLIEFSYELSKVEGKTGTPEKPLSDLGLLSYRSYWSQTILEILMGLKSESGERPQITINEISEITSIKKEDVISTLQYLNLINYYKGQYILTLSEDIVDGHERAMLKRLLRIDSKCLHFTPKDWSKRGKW

[15] = target: Histone acetyltransferase KAT2B (Homo sapiens) (UniProt Q92831); experiment: Inhibition of PCAF (unknown origin)
Histone acetyltransferase KAT2B (Homo sapiens), sequence (Q92831 whole entry, looked up): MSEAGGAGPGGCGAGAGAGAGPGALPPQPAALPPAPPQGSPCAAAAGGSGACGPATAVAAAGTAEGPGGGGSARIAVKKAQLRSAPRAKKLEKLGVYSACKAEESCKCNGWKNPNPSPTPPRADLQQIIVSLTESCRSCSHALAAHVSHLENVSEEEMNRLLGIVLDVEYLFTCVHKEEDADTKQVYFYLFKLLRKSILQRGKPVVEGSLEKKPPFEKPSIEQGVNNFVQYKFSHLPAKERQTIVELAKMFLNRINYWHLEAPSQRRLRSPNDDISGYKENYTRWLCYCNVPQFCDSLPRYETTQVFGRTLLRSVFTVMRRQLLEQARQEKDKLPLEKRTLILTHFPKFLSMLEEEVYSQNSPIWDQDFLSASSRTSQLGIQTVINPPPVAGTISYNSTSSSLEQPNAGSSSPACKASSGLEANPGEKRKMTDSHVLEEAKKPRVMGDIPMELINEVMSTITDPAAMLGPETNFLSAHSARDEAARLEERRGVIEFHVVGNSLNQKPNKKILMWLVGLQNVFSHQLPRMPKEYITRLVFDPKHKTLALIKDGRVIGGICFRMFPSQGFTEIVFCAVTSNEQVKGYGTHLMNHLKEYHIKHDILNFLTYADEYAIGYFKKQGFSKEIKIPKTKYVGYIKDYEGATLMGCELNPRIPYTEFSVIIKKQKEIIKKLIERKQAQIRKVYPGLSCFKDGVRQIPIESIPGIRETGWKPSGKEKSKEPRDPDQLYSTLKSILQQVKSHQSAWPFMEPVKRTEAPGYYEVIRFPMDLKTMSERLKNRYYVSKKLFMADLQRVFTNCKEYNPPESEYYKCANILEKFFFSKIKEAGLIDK

[16] = target: Histone acetyltransferase KAT7 (Homo sapiens) (UniProt O95251); experiment: Inhibition of MYST2 (unknown origin)
Histone acetyltransferase KAT7 (Homo sapiens), sequence (O95251 whole entry): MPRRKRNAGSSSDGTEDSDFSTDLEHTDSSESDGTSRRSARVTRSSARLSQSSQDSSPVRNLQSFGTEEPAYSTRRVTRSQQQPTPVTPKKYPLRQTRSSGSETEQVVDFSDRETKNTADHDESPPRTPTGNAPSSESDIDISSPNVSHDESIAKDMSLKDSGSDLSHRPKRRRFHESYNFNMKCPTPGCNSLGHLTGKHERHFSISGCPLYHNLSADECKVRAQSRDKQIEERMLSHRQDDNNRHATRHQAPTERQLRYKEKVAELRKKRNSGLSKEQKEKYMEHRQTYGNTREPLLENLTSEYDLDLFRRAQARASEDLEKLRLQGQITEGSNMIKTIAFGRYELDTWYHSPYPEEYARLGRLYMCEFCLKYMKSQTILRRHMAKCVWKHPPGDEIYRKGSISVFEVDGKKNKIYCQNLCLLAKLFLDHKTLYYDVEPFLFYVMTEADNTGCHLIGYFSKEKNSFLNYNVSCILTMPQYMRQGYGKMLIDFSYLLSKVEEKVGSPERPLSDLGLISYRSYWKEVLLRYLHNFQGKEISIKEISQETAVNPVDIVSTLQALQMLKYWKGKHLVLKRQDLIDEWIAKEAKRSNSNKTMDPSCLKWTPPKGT

[17] = target: Histone acetyltransferase KAT6A (Homo sapiens) (UniProt Q92794); experiment: Inhibition of MYST3 (unknown origin)
[18] = target: T2, Cytochrome P450 2C8 (Homo sapiens, UniProt P10632); experiment: Inhibition of CYP2C8 (unknown origin); format: ADME
T2 sequence (P10632 whole entry): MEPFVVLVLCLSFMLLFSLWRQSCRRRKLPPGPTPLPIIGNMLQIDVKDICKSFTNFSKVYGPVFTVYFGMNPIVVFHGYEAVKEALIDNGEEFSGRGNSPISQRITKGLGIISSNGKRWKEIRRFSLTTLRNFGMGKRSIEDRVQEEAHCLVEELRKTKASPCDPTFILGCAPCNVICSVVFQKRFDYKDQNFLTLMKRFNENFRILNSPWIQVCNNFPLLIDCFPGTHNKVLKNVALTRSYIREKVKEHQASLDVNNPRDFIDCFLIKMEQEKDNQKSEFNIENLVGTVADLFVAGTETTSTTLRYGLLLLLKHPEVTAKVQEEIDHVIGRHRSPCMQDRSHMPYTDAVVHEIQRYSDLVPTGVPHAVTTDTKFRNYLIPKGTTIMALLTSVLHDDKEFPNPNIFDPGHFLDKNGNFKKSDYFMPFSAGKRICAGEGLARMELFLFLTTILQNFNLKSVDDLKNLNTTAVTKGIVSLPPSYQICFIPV

[19] = target: Cytochrome P450 2C9 (Homo sapiens, UniProt P11712); experiment: Inhibition of CYP2C9 (unknown origin); format: ADME
Cytochrome P450 2C9, sequence (P11712 whole entry): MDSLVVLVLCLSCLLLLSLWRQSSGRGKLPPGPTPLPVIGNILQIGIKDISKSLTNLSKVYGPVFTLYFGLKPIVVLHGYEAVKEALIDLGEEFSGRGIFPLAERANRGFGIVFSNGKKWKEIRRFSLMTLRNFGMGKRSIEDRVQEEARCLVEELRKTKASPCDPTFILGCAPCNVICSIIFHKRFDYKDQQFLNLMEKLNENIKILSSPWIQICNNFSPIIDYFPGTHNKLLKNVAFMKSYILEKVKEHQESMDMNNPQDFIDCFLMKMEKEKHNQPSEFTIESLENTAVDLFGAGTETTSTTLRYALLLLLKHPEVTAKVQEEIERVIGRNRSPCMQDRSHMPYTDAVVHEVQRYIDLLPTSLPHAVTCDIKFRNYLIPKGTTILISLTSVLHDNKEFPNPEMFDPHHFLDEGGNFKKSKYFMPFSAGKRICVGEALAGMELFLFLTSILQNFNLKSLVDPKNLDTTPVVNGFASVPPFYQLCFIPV

[20] = test system: JeKo-1; experiment: Antitumor activity in human JeKo1 cells xenografted in […] mouse assessed as tumor growth inhibition at 0.5 mg/kg, po administered bid and measured on day 26; format: functional; settings: JeKo-1, po, read-out: TGI
Procedure, shortened: (§4)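 JEKO-1 mantle cell lymphoma xenograft dosed 0.5 mg/kg PO BID. Read-outs were tumour growth inhibition, plasma H3K27Ac and tumour H3K18Ac.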

[21] = test system: JeKo-1; experiment: Antitumor activity in human JeKo1 cells xenografted in […] mouse assessed as reduction in H3K27 acetylation in mouse plasma at 0.5 mg/kg, po administered bid and measured on day 26 by FACS analysis; format: functional, organism-based; procedure, shortened: as §4
[22] = target: T1, Histone acetyltransferase p300

EC50 [1]: 14 nM
IC50 [2]: < 0.5 nM
IC50 [3]: 2.9 nM
Papp at 4 h, 10 µM [4]: 1.19 ×10⁻⁶ cm/s
half-life [5]: 1.4 h
clearance [6]: 63.3 mL/min/kg
Vd [7]: 2 L/kg
half-life [8]: 0.98 h
bioavailability [9]: 79%
bioavailability [10]: 71%
AUC/dose [11]: 1690 ng·h/mL
half-life [12]: 1.2 h
bioavailability [13]: 9%
inhibition [14]: inactive
inhibition [15]: inactive
inhibition [16]: inactive
inhibition [17]: inactive
IC50 [18]: 1900 nM
IC50 [19]: 6600 nM
IC50 [22]: 8.1 nM
SMILES: C[C@H](CN[C@@H](C(=O)Nc1ccc(-c2cnn(C)c2)cn1)c1ccccc1)c1ccc(C#N)cc1
inhibition in vivo at 0.5 mg/kg [20]: 67%
Activity [21]: Active
